What was measured:
[1] = target: T1, Testis-specific serine/threonine-protein kinase 1 (Homo sapiens) (UniProt Q9BXA7); test: Inhibition of TSSK1B at 1 uM
T1 sequence (whole entry): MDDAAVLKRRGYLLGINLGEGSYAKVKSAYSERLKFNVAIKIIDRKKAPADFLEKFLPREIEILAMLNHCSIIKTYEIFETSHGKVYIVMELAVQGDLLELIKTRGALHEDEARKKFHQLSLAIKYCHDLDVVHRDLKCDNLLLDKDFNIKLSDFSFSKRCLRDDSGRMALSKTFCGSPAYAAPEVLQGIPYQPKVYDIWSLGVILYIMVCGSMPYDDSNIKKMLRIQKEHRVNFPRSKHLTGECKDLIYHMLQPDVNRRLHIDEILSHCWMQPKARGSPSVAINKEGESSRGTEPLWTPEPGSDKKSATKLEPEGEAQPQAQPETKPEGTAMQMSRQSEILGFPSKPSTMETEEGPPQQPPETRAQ

[2] = target: Dual specificity protein kinase CLK4 (Homo sapiens) (UniProt Q9HAZ1); test: Inhibition of CLK4 at 1 uM
Procedure, shortened: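 Single-concentration screen using Ambit Bioscience KINOMEscan technology across a panel of 250–400 kinases. Per-kinase inhibition from this screen was summarized as S(90), the fraction of kinases inhibited by more than 90%.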

[3] = target: Myosin light chain kinase 2, skeletal/cardiac muscle (Homo sapiens) (UniProt Q9H1R3); test: Inhibition of MYLK2 at 1 uM
[4] = target: Non-receptor tyrosine-protein kinase TYK2 (Homo sapiens) (UniProt P29597); test: Inhibition of TYK2 JH1 catalytic domain at 1 uM
Procedure, shortened: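 Single-concentration screen on the Ambit KINOMEscan platform, run against a panel of 250–400 kinases. Per-kinase inhibition was also summarized as S(90), the fraction of kinases inhibited by more than 90%.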

[5] = target: T2, Megakaryocyte-associated tyrosine-protein kinase (Homo sapiens) (UniProt P42679); test: Inhibition of CTK at 1 uM
T2 sequence (whole entry): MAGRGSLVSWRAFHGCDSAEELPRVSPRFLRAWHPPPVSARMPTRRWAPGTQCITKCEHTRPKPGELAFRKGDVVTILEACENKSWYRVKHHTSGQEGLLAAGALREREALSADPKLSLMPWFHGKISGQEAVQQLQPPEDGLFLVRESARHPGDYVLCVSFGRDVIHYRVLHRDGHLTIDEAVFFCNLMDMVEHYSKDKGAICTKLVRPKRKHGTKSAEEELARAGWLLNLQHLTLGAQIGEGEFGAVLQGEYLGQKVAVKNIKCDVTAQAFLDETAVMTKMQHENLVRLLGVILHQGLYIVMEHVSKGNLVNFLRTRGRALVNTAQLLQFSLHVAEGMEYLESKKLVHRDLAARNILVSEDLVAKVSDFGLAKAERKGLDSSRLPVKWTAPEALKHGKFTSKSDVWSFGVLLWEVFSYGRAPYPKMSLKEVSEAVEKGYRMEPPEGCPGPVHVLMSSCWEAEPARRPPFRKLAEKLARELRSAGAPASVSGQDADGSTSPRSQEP

[6] = target: ALK tyrosine kinase receptor (Homo sapiens, UniProt Q9UM73); test: Inhibition of ALK phosphorylation in human Karpas-299 cells by immunoblotting and ELISA; type: cell-based
Procedure, shortened: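 Karpas-299 cells were treated with compound, then lysed in Tris pH 7.5 / 1% Triton X-100 buffer containing phosphatase and protease inhibitors, briefly sonicated and cleared. For immunoblots, SDS–PAGE was probed with phospho-NPM-ALK(Y664) or total ALK antibodies and bands were quantified by ECL. For ELISA, lysates were captured overnight at 4 °C on anti-ALK, detected with anti-phospho-ALK(Y664) plus AP secondary, and read by 4-MeUP fluorescence.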

Dual specificity protein kinase CLK4 (Homo sapiens), sequence (Q9HAZ1 whole entry, looked up): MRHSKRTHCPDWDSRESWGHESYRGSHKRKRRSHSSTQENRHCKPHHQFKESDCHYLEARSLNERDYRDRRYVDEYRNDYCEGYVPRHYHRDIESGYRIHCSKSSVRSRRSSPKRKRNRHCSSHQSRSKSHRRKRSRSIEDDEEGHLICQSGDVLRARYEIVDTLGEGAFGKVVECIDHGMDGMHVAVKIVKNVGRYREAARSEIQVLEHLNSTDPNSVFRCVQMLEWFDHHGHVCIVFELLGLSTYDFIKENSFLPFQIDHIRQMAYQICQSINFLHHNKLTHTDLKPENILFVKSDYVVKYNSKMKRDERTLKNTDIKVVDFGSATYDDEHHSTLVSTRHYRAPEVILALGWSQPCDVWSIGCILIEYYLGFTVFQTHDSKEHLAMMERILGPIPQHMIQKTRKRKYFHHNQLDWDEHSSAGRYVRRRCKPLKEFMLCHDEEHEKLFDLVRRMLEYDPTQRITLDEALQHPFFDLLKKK
Non-receptor tyrosine-protein kinase TYK2 (Homo sapiens), sequence (P29597 whole entry, the tested form may be a part): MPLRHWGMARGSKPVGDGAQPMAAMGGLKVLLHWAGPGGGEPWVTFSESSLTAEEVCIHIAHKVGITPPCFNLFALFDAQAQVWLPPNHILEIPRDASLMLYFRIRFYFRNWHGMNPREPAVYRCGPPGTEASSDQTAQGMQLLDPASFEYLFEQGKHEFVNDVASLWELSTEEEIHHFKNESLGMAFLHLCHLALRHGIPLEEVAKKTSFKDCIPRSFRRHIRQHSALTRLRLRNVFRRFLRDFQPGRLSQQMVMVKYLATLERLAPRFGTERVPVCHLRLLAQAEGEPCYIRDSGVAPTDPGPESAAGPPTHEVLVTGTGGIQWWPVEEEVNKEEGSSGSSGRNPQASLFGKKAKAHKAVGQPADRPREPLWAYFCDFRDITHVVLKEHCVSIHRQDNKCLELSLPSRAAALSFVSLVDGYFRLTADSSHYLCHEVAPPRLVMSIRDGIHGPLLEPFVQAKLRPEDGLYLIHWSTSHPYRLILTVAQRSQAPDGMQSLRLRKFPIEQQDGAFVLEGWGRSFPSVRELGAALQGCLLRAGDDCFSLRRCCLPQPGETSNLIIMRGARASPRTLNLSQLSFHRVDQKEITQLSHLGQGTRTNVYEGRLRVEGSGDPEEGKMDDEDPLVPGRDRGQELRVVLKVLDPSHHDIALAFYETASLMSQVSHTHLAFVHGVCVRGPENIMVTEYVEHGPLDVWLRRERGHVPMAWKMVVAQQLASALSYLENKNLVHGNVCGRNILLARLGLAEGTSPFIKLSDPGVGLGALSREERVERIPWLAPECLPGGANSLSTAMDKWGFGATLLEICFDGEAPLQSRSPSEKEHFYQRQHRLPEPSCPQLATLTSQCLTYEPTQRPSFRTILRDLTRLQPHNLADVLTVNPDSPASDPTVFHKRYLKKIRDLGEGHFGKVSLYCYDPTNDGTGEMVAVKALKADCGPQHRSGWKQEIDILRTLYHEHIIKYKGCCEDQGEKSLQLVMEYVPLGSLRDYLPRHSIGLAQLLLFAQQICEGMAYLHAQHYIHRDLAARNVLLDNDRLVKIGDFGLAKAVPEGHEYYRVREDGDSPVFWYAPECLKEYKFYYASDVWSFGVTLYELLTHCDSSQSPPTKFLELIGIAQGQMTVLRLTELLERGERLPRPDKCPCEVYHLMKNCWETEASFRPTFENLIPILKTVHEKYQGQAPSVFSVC
Myosin light chain kinase 2, skeletal/cardiac muscle (Homo sapiens), sequence (Q9H1R3 whole entry, the tested form may be a part): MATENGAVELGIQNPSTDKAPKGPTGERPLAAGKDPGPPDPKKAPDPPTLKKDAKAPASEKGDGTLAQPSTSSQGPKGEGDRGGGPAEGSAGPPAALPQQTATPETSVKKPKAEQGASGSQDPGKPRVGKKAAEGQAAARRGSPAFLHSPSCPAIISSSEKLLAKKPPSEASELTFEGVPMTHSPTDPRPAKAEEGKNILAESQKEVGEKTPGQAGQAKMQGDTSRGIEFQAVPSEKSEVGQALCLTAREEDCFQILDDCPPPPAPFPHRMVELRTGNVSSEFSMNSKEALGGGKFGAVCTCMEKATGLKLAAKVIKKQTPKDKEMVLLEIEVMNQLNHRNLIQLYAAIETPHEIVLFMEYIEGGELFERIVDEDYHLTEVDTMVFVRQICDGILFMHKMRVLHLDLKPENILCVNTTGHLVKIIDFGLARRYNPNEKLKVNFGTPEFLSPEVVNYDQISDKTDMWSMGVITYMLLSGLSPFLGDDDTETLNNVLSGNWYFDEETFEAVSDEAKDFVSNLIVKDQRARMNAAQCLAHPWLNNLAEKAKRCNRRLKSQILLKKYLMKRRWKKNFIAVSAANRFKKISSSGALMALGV
ALK tyrosine kinase receptor, sequence (Q9UM73 whole entry): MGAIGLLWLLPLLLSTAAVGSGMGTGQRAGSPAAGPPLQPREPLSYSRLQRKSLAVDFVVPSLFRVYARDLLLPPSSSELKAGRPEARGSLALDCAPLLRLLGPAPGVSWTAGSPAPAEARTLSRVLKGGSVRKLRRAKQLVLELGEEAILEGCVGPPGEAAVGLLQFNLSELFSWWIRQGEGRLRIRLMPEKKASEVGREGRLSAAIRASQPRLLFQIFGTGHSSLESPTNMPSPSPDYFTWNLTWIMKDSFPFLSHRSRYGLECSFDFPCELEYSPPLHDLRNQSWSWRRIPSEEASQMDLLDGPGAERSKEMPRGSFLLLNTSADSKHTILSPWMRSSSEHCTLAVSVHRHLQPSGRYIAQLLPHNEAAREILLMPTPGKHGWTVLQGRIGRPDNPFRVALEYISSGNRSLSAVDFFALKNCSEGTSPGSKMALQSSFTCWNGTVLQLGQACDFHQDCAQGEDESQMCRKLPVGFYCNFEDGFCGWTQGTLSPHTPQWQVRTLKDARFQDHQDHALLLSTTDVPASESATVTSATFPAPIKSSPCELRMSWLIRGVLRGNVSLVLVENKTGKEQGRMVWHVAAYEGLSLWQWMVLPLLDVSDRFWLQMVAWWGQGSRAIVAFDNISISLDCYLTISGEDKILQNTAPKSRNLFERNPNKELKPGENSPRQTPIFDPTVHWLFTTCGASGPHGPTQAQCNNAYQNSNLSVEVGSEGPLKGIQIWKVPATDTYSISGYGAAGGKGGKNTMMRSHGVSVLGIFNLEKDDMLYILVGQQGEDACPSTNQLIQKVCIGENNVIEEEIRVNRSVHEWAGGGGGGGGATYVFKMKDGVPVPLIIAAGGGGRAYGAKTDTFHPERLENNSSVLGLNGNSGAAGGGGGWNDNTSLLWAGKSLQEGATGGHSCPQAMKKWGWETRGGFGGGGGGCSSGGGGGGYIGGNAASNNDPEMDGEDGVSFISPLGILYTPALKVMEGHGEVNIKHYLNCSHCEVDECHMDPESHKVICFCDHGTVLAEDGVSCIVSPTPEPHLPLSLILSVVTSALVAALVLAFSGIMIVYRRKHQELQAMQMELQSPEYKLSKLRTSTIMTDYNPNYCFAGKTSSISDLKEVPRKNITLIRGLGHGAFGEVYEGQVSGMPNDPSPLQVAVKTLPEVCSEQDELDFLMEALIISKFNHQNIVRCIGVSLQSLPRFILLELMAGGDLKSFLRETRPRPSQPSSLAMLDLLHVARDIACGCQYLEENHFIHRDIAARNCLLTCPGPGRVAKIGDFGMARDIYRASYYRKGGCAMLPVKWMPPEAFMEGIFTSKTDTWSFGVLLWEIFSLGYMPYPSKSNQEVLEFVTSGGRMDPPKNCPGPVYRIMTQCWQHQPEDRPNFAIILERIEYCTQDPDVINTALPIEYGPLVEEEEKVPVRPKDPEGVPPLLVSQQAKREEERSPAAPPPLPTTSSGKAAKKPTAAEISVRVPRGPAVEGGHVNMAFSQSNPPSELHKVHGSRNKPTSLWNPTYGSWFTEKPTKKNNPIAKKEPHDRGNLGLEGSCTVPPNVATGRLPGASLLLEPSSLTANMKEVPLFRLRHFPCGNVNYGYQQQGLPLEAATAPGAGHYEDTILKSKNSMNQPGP

SMILES: CN1CCN(c2ccc(-c3cnc4c(c3)N(Cc3cc(F)ccc3F)CCN4)cn2)CC1
- inhibition [1]: < 50%
- inhibition [2]: < 50%
- inhibition [3]: < 50%
- inhibition [4]: < 50%
- inhibition [5]: < 50%
- IC50 [6]: 0.2 µM

SMILES: CC(=O)N1CCN(c2cc(-c3cnc4c(c3)N(Cc3cc(Cl)ccc3C(F)(F)F)CCN4)ccn2)CC1
- inhibition [1]: < 50%
- inhibition [2]: < 50%
- inhibition [3]: < 50%
- inhibition [4]: 72%
- inhibition [5]: < 50%
- IC50 [6]: 0.25 µM

SMILES: CN1CCN(c2ccc(-c3cnc4c(c3)N(Cc3c(F)ccc(F)c3Cl)CCN4)cn2)CC1
- inhibition [1]: < 50%
- inhibition [2]: < 50%
- inhibition [3]: < 50%
- inhibition [4]: < 50%
- inhibition [5]: < 50%

SMILES: FC(F)(F)c1ccc(Cl)cc1CN1CCNc2ncc(-c3ccnc(N4CCNCC4)c3)cc21
- inhibition [1]: < 50%
- inhibition [2]: < 50%
- inhibition [3]: < 50%
- inhibition [4]: 72%
- inhibition [5]: < 50%
- IC50 [6]: 0.15 µM

SMILES: CN1CCN(c2ccc(-c3cnc4c(c3)N(Cc3cc(Cl)ccc3Cl)CCN4)cn2)CC1
- inhibition [1]: < 50%
- inhibition [2]: < 50%
- inhibition [3]: < 50%
- inhibition [4]: < 50%
- inhibition [5]: < 50%

SMILES: O=C(c1ccc(-c2cnc3c(c2)N(Cc2cc(Cl)ccc2C(F)(F)F)CCN3)cc1)N1CCC(N2CCCC2)CC1
- inhibition [2]: < 50%
- inhibition [3]: < 50%
- inhibition [4]: < 50%
- inhibition [5]: < 50%
- IC50 [6]: 0.25 µM

SMILES: O=C(O)c1ccc(-c2cnc3c(c2)N(Cc2cc(Cl)ccc2C(F)(F)F)CCN3)cc1
- inhibition [2]: < 50%
- inhibition [3]: < 50%
- inhibition [4]: < 50%

SMILES: CN1CCN(c2ccc(-c3cnc4c(c3)N(Cc3cc(Cl)ccc3C(F)(F)F)CCN4)cn2)CC1
- inhibition [1]: < 50%
- inhibition [2]: < 50%
- inhibition [3]: < 50%
- inhibition [4]: 79%
- inhibition [5]: < 50%

SMILES: O=C(c1ccc(-c2cnc3c(c2)N(Cc2cc(Cl)ccc2C(F)(F)F)CCN3)cc1)N1CCCCC1
- inhibition [2]: < 50%
- inhibition [3]: < 50%
- inhibition [4]: < 50%
- inhibition [5]: < 50%

SMILES: COC1CCN(C(=O)c2ccc(-c3cnc4c(c3)N(Cc3cc(Cl)ccc3C(F)(F)F)CCN4)cc2)CC1
- inhibition [2]: < 50%
- inhibition [3]: < 50%
- inhibition [4]: < 50%
- inhibition [5]: < 50%
- IC50 [6]: 0.45 µM

From ChEMBL document CHEMBL1165965, “Synthesis and structure-activity relationships of 1,2,3,4-tetrahydropyrido[2,3-b]pyrazines as potent and selective inhibitors of the anaplastic lymphoma kinase” (Bioorg Med Chem, 2010)
